Reference: ChEMBL document CHEMBL1135697, “Formaldehyde-induced DNA cross-link of indolizino[1,2-b]quinolines derived from the A-D rings of camptothecin” (J Med Chem, 2002)

Key:
Assay type in all cases: functional
Bos taurus [1] = species: Bos taurus; test: Variation in melting temperature performed in BPE buffer at pH 7.1,using 10 uM drug and 20 uM calf thymus DNA (CT)
Method in brief: (§1)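 UV melting is monitored at 260 nm with a 1 °C/min heating ramp. BPE buffer is 6 mM Na2HPO4, 2 mM NaH2PO4 and 1 mM EDTA, pH 7.1. DNA is calf thymus or poly(dAdT)2 at 20 μM. ΔTm = Tm(complex) − Tm(DNA alone).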

Bos taurus [2] = species: Bos taurus; test: Variation in melting temperature performed in BPE buffer at pH 7.1,using 10 uM drug and 20 uM calf thymus poly (dAT); method in brief: as §1
Bos taurus [3] = species: Bos taurus; test: Absorption spectral changes upon addition of 200 uM calf thymus DNA to drug solution at 20 uM in 1 mM Na cacodylate buffer at pH 7.0
Method in brief: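 Read-out is UV-visible absorption of the drug before and after DNA addition. Hypochromism (H) and bathochromic shift (Δλ) are reported.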

Calf thymus DNA [4] = test: Binding constant to reduce by 50% the fluorescence of ethidium bromide bound to calf thymus DNA; conditions: Bos taurus
Method in brief: (§2)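 Competitive fluorometric displacement of ethidium bromide prebound to calf thymus DNA. The drug level that cuts ethidium fluorescence by 50% is found, and the binding constant is calculated from it.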

Calf thymus DNA [5] = test: Binding constant to reduce by 50% the fluorescence of ethidium bromide bound to calf thymus DNA; No displacement of DNA-bound ethidium bromide at 50 uM; conditions: Bos taurus; method in brief: as §2

SMILES	ΔTm (Bos taurus [1]) [°C]	ΔTm (Bos taurus [2]) [°C]	Bathochromic shift (Bos taurus [3]) [nm]	Hypochromic shift (Bos taurus [3]) [%]	K app x10e6 (Calf thymus DNA [4]) [M⁻¹]	K app x10e6 (Calf thymus DNA [5])
Cc1cc2n(c(=O)c1CN)Cc1cc3cc(OCCN4CCCCC4)ccc3nc1-2	13.6	19.8	9	35.3	2.5	–
Cc1cc2n(c(=O)c1CN)Cc1cc3ccccc3nc1-2	1.9	3	8	33.1	–	No displacement of DNA-bound ethidium bromide at 50 uM
Cc1cc2n(c(=O)c1CN)Cc1cc3ccc(OCCN4CCCCC4)cc3nc1-2	19.4	28.6	11	38.6	8.4	–
Cc1cc2n(c(=O)c1C(N)=O)Cc1cc3cc(OCCN4CCCCC4)ccc3nc1-2	1.2	5.8	9	33	0.29	–
Cc1cc2n(c(=O)c1C(N)=O)Cc1cc3ccccc3nc1-2	0	0	0	2.7	–	No displacement of DNA-bound ethidium bromide at 50 uM
Cc1cc2n(c(=O)c1C(N)=O)Cc1cc3ccc(OCCN4CCCCC4)cc3nc1-2	4.6	12.8	8	35.8	0.2	–
